Source: PubChem BioAssay
This is a sample that favours compounds with a hit; in the whole collection about 2% have one here.
HIF act: HIF pathway transcriptional activators, primary screen, cell-based, U2OS HRE-luciferase, luminescence | U2OS HRE-luciferase reporter; normalized: DMSO 0%, desferrioxamine 100% | activation, % at 7.5 µM (by protocol) | 0.32% of 300,000 active | AID 1910, 2009;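 active = mean activation of at least 10% of the iron chelator positive control signal, with at least half of replicates also reaching 10%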
AI-2 QS mod: Vibrio harveyi AI-2 quorum sensing modulators, primary screen, JMH597 strain, luminescence/OD600 ratio; Vibrio harveyi JMH597 AI-2 luminescence/OD600 ratio, 9 h; stronger effect = lower value; strain lacks LuxN and CqsS sensors; 0 = neutral-control median; activity change, % at 7.5 µM; 0.4% of 300,000 active; in the data active = activity change below about -75%, passing the limit was not always enough;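 also: luminescence divided by OD600 gain over 9 h not by final OD600 alone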
ARNT-TACC3 inh: disruptors of ARNT/TACC3 protein interaction, primary screen, biochemical, AlphaScreen, single concentration; 0.66% of 390,000 active; AlphaScreen His-ARNT PAS-B/GST-TACC3 binding, luminescence; TACC3 fragment carries E629A point mutation; inhibition, % at 9.99 µM;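 active = mean inhibition of replicates at least 50% and at least half of replicates each reaching 50%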;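 also: 0% = complete ARNT plus TACC3 wells and 100% = ARNT alone without TACC3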
T cruzi inh: inhibitors of intracellular T. cruzi growth, primary screen, luminescence, NIH3T3 host cells | 1.4% of 300,000 active | T. cruzi beta-gal in NIH3T3, 90 h | inhibition, % (test concentration not listed);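 active = mean inhibition across valid replicates above about 55%, limit read from the data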;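 also: signal also drops with host cell toxicity which is not excluded here; 0% = plate median of DMSO wells and 100% = zero luminescence signal; higher percent means less beta-gal luminescence so fewer parasites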
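System: Mouse NIH/3T3 fibroblasts infected with β-gal-expressing T. cruzi Tulahuen C4 | Quantity: NIH/3T3 cells, 5,000 per well | Reagent: 5000 reporter trypomastigotes per well | Dosing: Compound pinned at 50 nL/well, DMSO | Schedule: 3 h host attachment, then at least 90 h co-culture | Detection: GalScreen luminescence, 60 min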
The depositor's hits bear a star; nt = no result given.

SMILES	HIF act	AI-2 QS mod	ARNT-TACC3 inh	T cruzi inh
Cc1ccc(NS(=O)(=O)c2cc(C(=O)Nc3cccc([N+](=O)[O-])c3)ccc2C)cc1	-0.1	21.2	-1.8	24.6
O=C1CC(c2ccccc2)Oc2cc(O)cc(O)c21 (stereo not given)	1.2	23.6	-30.0	-26.5
COc1ccc2[nH]c3c(c2c1)CCN1C(=O)N([C@@H](C)C(=O)NC2CCN(Cc4ccccc4)CC2)C(=O)[C@]31C	0.2	-1.8	23.9	64.0*
CC(Nc1nc(-c2ccncc2)nc2ccccc12)c1ccccc1 (stereo not given)	0.0	8.2	1.3	61.3*
C[C@@H]1CCCCO[C@@H](CN(C)C(=O)c2ccncc2)[C@H](C)CN([C@@H](C)CO)C(=O)c2cc(NC(=O)C3CCCCC3)ccc2O1	nt	nt	-7.9	nt
Cc1ccc(/C(N)=N/OC(=O)Cc2ccccc2)cc1	2.2	-67.4	-9.9	2.8
Cc1ccc(N(C(=O)Cc2cccs2)C(C(=O)NC2CCCC2)c2ccncc2)cc1 (stereo not given)	0.6	10.3	-5.9	11.7
O=[N+]([O-])c1ccc(S(=O)(=O)NCCS(=O)(=O)N2CCN(c3ccccc3)CC2)cc1	0.2	33.1	-3.4	56.1*
CC(C)Nc1nc(NC(C)C)nc(N(C)C(N)=O)n1	0.0	8.8	-4.1	-10.3
CCOC(=O)c1c(NC(=O)C[n+]2ccc(Cc3ccccc3)cc2)sc(C)c1C	-0.1	7.2	-5.4	58.9*
COc1ccc(CC(=O)N2CCN(C(=O)Cc3ccc(OC)cc3)CC2)cc1	364.6*	9.0	2.5	3.8
Cc1ccc2sc(N(CCCN(C)C)C(=O)c3ccc(S(=O)(=O)N(C)Cc4ccccc4)cc3)nc2c1C	-56.0	-7.8	15.1	59.8*
CCCCNC(=O)CN1C(=O)COc2ccc(S(=O)(=O)N3CCCCCC3)cc21	46.1*	-1.6	4.4	-5.4
O=C(C#Cc1ccccc1)c1ccco1	-4.1	-94.3*	-6.1	-19.4
OCCNc1nc(Nc2ccc(Br)cc2)nc2ccccc12	0.9	-12.5	nt	62.0*
Clc1cc(/C=N\NC2=NCCN2)cc(Cl)n1	-0.1	-2.6	nt	69.8*
COc1ccc(C(=O)NCCc2nnc(SCC(=O)Nc3ccccc3)n2C)cc1	0.3	-7.9	-2.5	-30.5
CO[C@H]1CC[C@@H]2CCOc3ccc(C#N)cc3C(=O)N(C)C[C@@H](c3ccccc3)CC(=O)N(C)C[C@@H]1O2	nt	nt	-4.4	nt
O=S(=O)(O)c1cc(O)c(N=Nc2ccc(O)cc2O)c2ccccc12	nt	nt	93.5*	nt
Cc1ccc(O)c(NC(=O)C2CCCCC2)c1	1.1	13.9	-2.7	-17.8
O=C(c1ccc([N+](=O)[O-])o1)N1CCc2ccccc2C1	0.1	-0.2	-1.2	56.7*
O=C(N/N=C\c1cccc(F)c1)c1ccc(Cn2cc(Br)c([N+](=O)[O-])n2)o1	-0.1	22.3	nt	68.0*
O=[N+]([O-])c1cccc(-c2ccc(/C=N/NC(=S)Nc3ccccc3)o2)c1	0.8	28.1	3.9	55.7*
CC(C)C(=O)O/N=C(\N)c1ccccn1	-0.1	20.8	4.2	-6.1
C/C(CC(=O)Nc1ccc(N(C)C)cc1)=N\NC(=O)c1cnccn1	0.1	10.1	nt	-17.0
SMILES	HIF act	AI-2 QS mod	ARNT-TACC3 inh	T cruzi inh
CCOc1c(Cl)cc(CNCc2ccncc2)cc1OC	1.4	21.4	-1.4	0.4
O=C(O)c1ncn(Cc2ccc(Br)cc2)c1C(=O)O	-0.3	9.9	46.0*	-9.2
O=C(COC(=O)c1ccc([N+](=O)[O-])o1)NC1CCS(=O)(=O)C1 (stereo not given)	0.8	16.9	31.1*	3.7
O=C(COc1ccc(Cl)cc1Cl)N/N=C/c1ccc[nH]1	1.4	34.0	30.8	-13.2
CC(C)c1ccc2[nH]c(O)c(N=NC(=O)c3cccc(S(=O)(=O)N4CCCCC4)c3)c2c1	-0.3	15.1	-9.0	69.0*
C[C@H]1CN([C@@H](C)CO)C(=O)c2cc(C#CC3CCCC3)cnc2O[C@@H]1CN(C)C(=O)Nc1ccccc1	nt	nt	-4.1	nt
N#C/C(=C/c1cn(-c2ccccc2)nc1-c1cccc(OCc2ccc(F)cc2)c1)C(=O)NCCCn1ccnc1	-1.8	31.7	-2.0	63.5*
O=C1CNC(=S)N1CCCn1ccnc1	1.7	3.2	60.1*	-6.8
O=C(NCc1nc2ccccc2[nH]1)c1c(F)c(F)c(F)c(F)c1F	74.1*	22.2	-9.6	6.7
CCOc1ccc(C2Nc3ccc4ccccc4c3-c3c2c(=O)oc2ccccc32)cc1 (stereo not given)	0.3	6.9	-1.3	65.7*
N#C/C(=C(/O)c1ccc([N+](=O)[O-])s1)c1nc2ccccc2[nH]1	1.4	15.0	-2.7	54.7*
CCCCN(CC)CCNC(=O)c1cc2c(-c3ccc(Cl)cc3)nn(C)c2s1	1.6	5.4	38.6	57.1*
CCCC(O)C#Cc1cnc2c(c1)C(=O)N([C@H](C)CO)C[C@H](C)[C@H](CN(C)S(=O)(=O)c1cn(C)cn1)O2 (stereo not given in full)	nt	nt	-10.8	nt
C[C@@H]1CN([C@@H](C)CO)C(=O)c2cc(NC(=O)Nc3cccc4ccccc34)ccc2O[C@@H]1CN(C)C(=O)Nc1ccc(F)cc1	nt	nt	9.6	nt
Cc1ccc(NC(=O)COc2ccc(CCO)cc2-n2nc3ccccc3n2)cc1C	0.2	-8.8	-7.3	56.7*
OCCCNc1nc(-c2ccc(Cl)cc2)nnc1-c1ccccc1	1.1	21.0	-9.7	20.3
CN(C)c1ccc(NC(=O)CC(NCc2ccccn2)C(=O)O)cc1 (stereo not given)	nt	20.4	76.9*	-6.7
CCCC(=O)Nc1ccc2c(c1)C(=O)N(C)C[C@@H](OC)[C@H](C)CN(CCc1ccccc1)[C@@H](C)CO2	nt	nt	-0.4	nt
COc1ccc2ccccc2c1/C=N/NC(=S)Nc1cc(S(=O)(=O)N2CCOCC2)ccc1N1CCOCC1	1.1	27.7	-6.3	45.7
CN1CCN(C(c2ccccc2)c2ccc(Cl)cc2)CC1 (stereo not given)	nt	nt	-1.2	nt
CCN(c1ccccc1)S(=O)(=O)c1cc(C(=O)Nc2ccc(Br)cc2)ccc1F	-0.1	-2.5	2.7	56.8*
O=C(CC(Sc1ccc(Br)cc1)C(=O)O)c1ccc(F)cc1 (stereo not given)	-8.4	0.6	-4.0	72.6*
O=C(C[C@H]1CC[C@H]2[C@@H](COC[C@@H](O)CN2S(=O)(=O)c2ccccc2)O1)NCc1ccc2c(c1)OCO2	nt	nt	9.6	nt
CCOc1ccc(S(=O)(=O)N(CC(=O)N/N=C/c2ccc(-c3ccc([N+](=O)[O-])cc3)o2)c2ccccc2)cc1	2.9	0.9	1.5	21.9
C#CCSc1nnc(-c2cccc3ccccc23)o1	1.2	4.7	35.9	6.2
